Results gathered from unrelated publications.
HSP90B1: Endoplasmin (HSP90B1, Canis lupus familiaris, UniProt P41148)
LYZ: Lysozyme C (LYZ, Gallus gallus, UniProt P00698)
MTOR: Serine/threonine-protein kinase mTOR (MTOR, Homo sapiens, UniProt P42345)
TYK2 JH2: Non-receptor tyrosine-protein kinase TYK2, JH2 (TYK2, Homo sapiens, UniProt P29597)
SMARCA2 bromodomain: SWI/SNF-related matrix-associated actin-dependent regulator of chromatin subfamily A member 2, bromodomain (SMARCA2, Homo sapiens, UniProt P51531)

Compound | target | effect on | technique | pH | setting | Kd [nM]
COC(=O)c1c(O)cc(O)c(Cl)c1CCC(=O)Nc1ccc(Br)cc1 | HSP90B1 | ligand displacement | FP |  |  | 1500
Cc1cc2nc3c(=O)[nH]c(=O)nc-3n(C[C@H](O)[C@H](O)[C@H](O)COP(=O)(O)OP(=O)(O)OC[C@H]3O[C@@H](n4cnc5c(N)ncnc54)[C@H](O)[C@@H]3O)c2cc1C | Heterogeneous nuclear ribonucleoprotein H (Homo sapiens, UniProt P31943) | binding |  |  | lysate | 53
COC(=O)c1c(O)cc(O)c(Cl)c1CCC(=O)Nc1ccccc1Cl | HSP90B1 | ligand displacement | FP |  |  | 1850
CC(=O)N[C@H]1[C@H](O[C@H]2[C@H](O)[C@@H](NC(C)=O)C(O)O[C@@H]2CO)O[C@H](CO)[C@@H](O[C@@H]2O[C@H](CO)[C@@H](O)[C@H](O)[C@H]2NC(C)=O)[C@@H]1O (stereo partly shown) | LYZ | binding |  | pH 7.4 |  | 6200
CCC(=O)N1CCC(C(=O)NCC(=O)N2CCN(c3nc(-c4cnc(N)nc4C(F)F)nc(N4CCOCC4)n3)CC2)CC1 | MTOR | binding | competition with immobilised ligand |  |  | 33
CC(C)Nc1ccnc(Nc2cccc(-c3cccnc3)c2)n1 | TYK2 JH2 | binding | competition with immobilised ligand |  |  | 210
Cc1ncsc1-c1ccc(CNC(=O)[C@@H]2C[C@H](O)CN2C(=O)[C@@H](NC(=O)C2(F)CC2)C(C)(C)C)c(OCCOc2ccc(CN3CCN(c4cc(-c5ccccc5O)nnc4N)CC3)cc2)c1 | SMARCA2 bromodomain | binding | SPR |  |  | 1100
COC(=O)c1c(O)cc(O)c(Cl)c1CCC(=O)Nc1cccc(Cl)c1 | HSP90B1 | ligand displacement | FP |  |  | 6420
O=C1OC2(c3ccc(O)cc3Oc3cc(O)ccc32)c2ccccc21 | LYZ | binding | fluorescence |  |  | 3800
CCCN1CCN(c2ccc(-c3cncc(Cl)c3N3CCC4(CCNC4=O)CC3)cc2)CC1 | Protein kinase C delta type (PRKCD, Homo sapiens, UniProt Q05655) | cell-free assay |  |  | lysate | 3470
COC(=O)c1c(O)cc(O)c(Cl)c1CCC(=O)Nc1nncs1 | HSP90B1 | ligand displacement | FP |  |  | 1540
N=c1ccc2c(-c3ccc(C(=O)NCCCCCCn4cc(CCCC(=O)Nc5nc6ccc(Cl)cc6c6nc(-c7ccco7)nn56)nn4)cc3C(=O)O)c3ccc(N)c(S(=O)(=O)O)c3oc-2c1S(=O)(=O)O | Adenosine receptor A3 (ADORA3, Homo sapiens, UniProt P0DMS8) | binding | flow cytometry |  |  | 5.15
c1cncc(-c2cccc(Nc3nccc(NC4CCCCC4)n3)c2)c1 | TYK2 JH2 | binding | competition with immobilised ligand |  |  | 740
Cc1ncsc1-c1ccc(CNC(=O)[C@@H]2C[C@@H](O)CN2C(=O)[C@@H](NC(=O)C2(F)CC2)C(C)(C)C)c(OCCOCCOCCN2CCN(c3cc(-c4ccccc4O)nnc3N)CC2)c1 | SMARCA2 bromodomain | binding | SPR |  |  | 4500
COc1cc2c(Nc3ccc(NC(=O)c4ccccc4)cc3)ncnc2cc1OCCCN1CCOCC1 | Epidermal growth factor receptor (EGFR, Homo sapiens, UniProt P00533) | binding |  |  |  | > 10000
C=CC(=O)N1CCC(C(=O)NCC(=O)N2CCN(c3nc(-c4cnc(N)nc4C(F)F)nc(N4CCOCC4)n3)CC2)CC1 | MTOR | binding | competition with immobilised ligand |  |  | 32
